# Measurements collected from several papers.
# Lines come from different studies, so protocols differ.
# CDKL5: Cyclin-dependent kinase-like 5 (CDKL5, Homo sapiens, UniProt O76039)
# DYRK3: Dual specificity tyrosine-phosphorylation-regulated kinase 3 (DYRK3, Homo sapiens, UniProt O43781)
# PTGS2: Prostaglandin G/H synthase 2 (PTGS2, Homo sapiens, UniProt P35354)
# DYRK1B: Dual specificity tyrosine-phosphorylation-regulated kinase 1B (DYRK1B, Homo sapiens, UniProt Q9Y463)
# BRWD1 BD2: Bromodomain and WD repeat-containing protein 1, BD2 (BRWD1, Homo sapiens, UniProt Q9NSI6)
SMILES,target,assay,test system,setting,quantity,result
Nc1ncnc2occ(-c3ccc(NC(=O)Nc4cc(C(F)(F)F)ccc4F)cc3)c12,CDKL5,cell-free assay,,20 µM,remaining signal,4.3%
O=C(O)c1ccc2c(c1)nc(Nc1ccccc1)c1ccncc12,DYRK3,"enzyme activity, inhibitor, radiometric",,1 µM,remaining activity,7%
Cc1cc2c(NC(=O)c3cccc(C(=O)O)c3)cccc2nn1,"CREB-binding protein, bromodomain (CREBBP, Homo sapiens, UniProt Q92793)","thermal stability, DSF",,100 µM,ΔTm,4 °C
O=c1cc(-c2ccc(O)cc2)oc2cc(O)cc(O)c12,PTGS2,"enzyme activity, inhibitor",,0.12 µg/mL,inhibition,3.07%
N#Cc1cccc(Nc2nc3cc(C(=O)O)ccc3c3cncnc23)c1,DYRK1B,"enzyme activity, inhibitor, radiometric",,1 µM,remaining activity,87%
CCN1CCN(Cc2ccc(NC(=O)c3ccc(C)c(Oc4ccnc5[nH]ccc45)c3)cc2C(F)(F)F)CC1,"Inositol-tetrakisphosphate 1-kinase (Homo sapiens, UniProt Q13572)","target engagement in cells, inhibitor, chemoproteomics",Huh-7,1 µM,inhibition,-10.6%
COc1ccc(-c2cc(=O)c3c(O)cc(O[C@@H]4O[C@H](CO)[C@@H](O)[C@H](O)[C@H]4O)cc3o2)cc1O,PTGS2,"enzyme activity, inhibitor",,31.25 µg/mL,inhibition,100%
Cc1cc2c(cc1N1C(=O)c3cccc4c(Cl)ccc(c34)C1=O)n(C)c(=O)n2C,BRWD1 BD2,"thermal stability, DSF",,10 µM,ΔTm,-1.4 °C
NS(=O)(=O)c1ccc(Nc2nc(-c3ccc(F)cc3)c3ccccc3n2)cc1,BRWD1 BD2,"binding, competition with immobilised ligand",,1 µM,remaining binding,88%
Cc1ccc(C(=O)Nc2ccc(CN3CCN(C)CC3)c(C(F)(F)F)c2)cc1C#Cc1cnc2cccnn12,CDKL5,enzyme activity,,23.5 nM,remaining activity,100%
COc1cccc(Nc2nc3cc(C(=O)O)ccc3c3cnccc23)c1,DYRK3,"enzyme activity, inhibitor, radiometric",,1 µM,remaining activity,2%
Cc1cnc(Nc2ccc(OCCN3CCCC3)cc2)nc1Nc1cccc(S(=O)(=O)NC(C)(C)C)c1,"Transcription intermediary factor 1-beta (TRIM28, Homo sapiens, UniProt Q13263)","thermal stability, DSF",,10 µM,ΔTm,0.08 °C
O=C(O)c1ccc(O)cc1,PTGS2,"enzyme activity, inhibitor",,1.95 µg/mL,inhibition,41.7%
N#Cc1cccc(Nc2nc3cc(C(=O)O)ccc3c3cnccc23)c1,DYRK1B,"enzyme activity, inhibitor, radiometric",,1 µM,remaining activity,10%
Oc1ccc(-c2nc(-c3ccncc3)c(-c3ccc(F)cc3)[nH]2)cc1,"Bromodomain testis-specific protein, BD1 (BRDT, Homo sapiens, UniProt Q58F21)","thermal stability, DSF",,10 µM,ΔTm,-0.47 °C
CN(C)C1CCN(CC#Cc2nn(C3CCCC3)c3nc(NCc4ccccc4)ncc23)C1 (stereo not shown),"Serine/threonine-protein kinase PAK 1 (PAK1, Homo sapiens, UniProt Q13153)","enzyme activity, inhibitor, FRET",,0.1 µM,inhibition,2%
C[S+]([O-])c1ccc(-c2nc(-c3ccncc3)c(-c3ccc(F)cc3)[nH]2)cc1 (stereo not shown),BRWD1 BD2,"thermal stability, DSF",,10 µM,ΔTm,1.32 °C
O=C(O)c1ccc2c(c1)nc(Nc1ccc(Cl)cc1)c1ncncc12,DYRK3,"enzyme activity, inhibitor, radiometric",,1 µM,remaining activity,9%
CCOc1ccc2cc(-c3nn(CC4CCN(C)CC4)c4ncnc(N)c34)ccc2c1,"Calmodulin-domain protein kinase 1 (CDPK1, Toxoplasma gondii, UniProt Q9BJF5)","thermal stability, DSF",,20 µM,ΔTm,12.3 °C
COc1cc(/C=C/C(=O)CC(=O)/C=C/c2ccc(O)c(OC)c2)ccc1O,"Rho-associated protein kinase 2 (Rock2, Rattus norvegicus, UniProt Q62868)","enzyme activity, inhibitor",,1 µM,activity vs control,90%
O=C(NCCCNc1nc(Nc2cccc(CN3CCOCC3)c2)ncc1C1CC1)C1CCC1,"Inhibitor of nuclear factor kappa-B kinase subunit epsilon (IKBKE, Homo sapiens, UniProt Q14164)","enzyme activity, inhibitor, radiometric",,1 µM,remaining activity,4%
C=C[C@@]1(C)C=C2CC[C@@H]3[C@](C)(CCC[C@@]3(C)C(=O)O)[C@H]2CC1,PTGS2,"enzyme activity, inhibitor",,15.63 µg/mL,inhibition,85.3%
O=C(O)c1ccc2c(c1)nc(NCCc1ccccc1)c1ncncc12,DYRK1B,"enzyme activity, inhibitor, radiometric",,1 µM,remaining activity,123%
N=C(N)NCCC[C@H](NC(=O)[C@H](CC(=O)O)NC(=O)[C@H](Cc1c[nH]c2ccccc12)NC(=O)[C@H](CCCNC(=N)N)NC(=O)[C@@H](N)Cc1ccccc1)C(=O)N[C@@H](Cc1ccccc1)C(=O)NCC(=O)O,"Melanocyte-stimulating hormone receptor (Mc1r, Mus musculus, UniProt Q01727)","cAMP, agonist",HEK293,,Emax,30%
COC(=O)c1ccc(O)cc1,PTGS2,"enzyme activity, inhibitor",,0.49 µg/mL,inhibition,0%
O=C(O)c1ccc2c(c1)nc(Nc1ccc(F)c(Cl)c1)c1ccncc12,DYRK1B,"enzyme activity, inhibitor, radiometric",,1 µM,remaining activity,22%
O=c1cc(-c2ccc(O)c(O)c2)oc2cc(O)cc(O)c12,PTGS2,"enzyme activity, inhibitor",,0.12 µg/mL,inhibition,21.6%
O=C(O)c1ccc2c(c1)nc(Nc1ccc3ccccc3c1)c1ccncc12,DYRK1B,"enzyme activity, inhibitor, radiometric",,1 µM,remaining activity,84%
